{"source": "ChEMBL document CHEMBL3351274", "about": "“Sensitization of tumor necrosis factor-related apoptosis-inducing ligand (TRAIL)-resistant primary prostate cancer cells by isoegomaketone from Perilla frutescens” (J Nat Prod, 2014)", "key": {"Homo sapiens [1]": {"organism": "Homo sapiens", "test": "Sensitization of TRAIL-induced apoptosis in human RC-58T/h/SA#4 cells assessed as AIF level in mitochondria at 20 uM after 24 hrs by immunoblotting analysis relative to untreated control", "format": "functional, cell-based", "outline": "(§1)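 Cells given 20 μM compound and/or 100 ng/mL TRAIL for 24 h. Mitochondrial and cytosolic fractions prepared with a mitochondria isolation kit. Fractions resolved by 12% SDS-PAGE at 10 μg/lane and immunoblotted with anti-cytochrome c or anti-AIF overnight at 4 °C, then HRP secondary and ECL detection.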"}, "[2]": {"test": "Induction of apoptosis in human RC-58T/h/SA#4 cells assessed as cytochrome C level in cytosol at 20 uM after 24 hrs by immunoblotting analysis relative to untreated control", "format": "functional", "outline": "(§2)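 Cells grown in DMEM/10% FBS at 37 °C, 5% CO2, then treated 24 h with compound (20 μM) with or without TRAIL (100 ng/mL). Whole lysates were used for Bax and Bcl-2. Cytosolic and mitochondrial fractions were prepared with a mitochondria isolation kit for AIF and cytochrome c. Blotting used 10 μg protein/lane, 12% SDS-PAGE, nitrocellulose, overnight primary antibody at 4 °C and ECL detection.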"}, "Homo sapiens [3]": {"organism": "Homo sapiens", "test": "Induction of apoptosis in human RC-58T/h/SA#4 cells assessed as cytochrome C level in mitochondria at 20 uM after 24 hrs by immunoblotting analysis relative to untreated control", "format": "functional, cell-based", "outline": "as §2"}, "[4]": {"test": "Sensitization of TRAIL-induced apoptosis in human RC-58T/h/SA#4 cells assessed as cytochrome C level in cytosol at 20 uM after 24 hrs by immunoblotting analysis relative to untreated control", "format": "functional", "outline": "as §1"}, "Homo sapiens [5]": {"organism": "Homo sapiens", "test": "Induction of apoptosis in human RC-58T/h/SA#4 cells assessed as DR5 expression after 24 hrs by immunoblotting analysis relative to untreated control", "format": "functional, cell-based"}, "Homo sapiens [6]": {"organism": "Homo sapiens", "test": "Induction of apoptosis in human RC-58T/h/SA#4 cells assessed as DR5 expression at 20 uM by immunoblotting analysis relative to untreated control", "format": "functional, cell-based", "settings": "TDE = time-dependent effect"}, "[7]": {"test": "Induction of apoptosis in human RC-58T/h/SA#4 cells assessed as DR5 expression at 20 uM after 24 hrs by immunoblotting analysis relative to untreated control", "format": "functional"}, "[8]": {"test": "Induction of apoptosis in human RC-58T/h/SA#4 cells assessed as DR4 expression at 20 uM after 3 hrs by immunoblotting analysis relative to untreated control", "format": "functional"}, "[9]": {"test": "Induction of apoptosis in human RC-58T/h/SA#4 cells assessed as DR4 expression at 20 uM after 6 hrs by immunoblotting analysis relative to untreated control", "format": "functional"}, "[10]": {"test": "Induction of apoptosis in human RC-58T/h/SA#4 cells assessed as DR4 expression at 20 uM after 18 hrs by immunoblotting analysis relative to untreated control", "format": "functional"}, "[11]": {"test": "Induction of apoptosis in human RC-58T/h/SA#4 cells assessed as DR5 expression at 20 uM after 18 hrs by immunoblotting analysis relative to untreated control", "format": "functional"}, "[12]": {"test": "Sensitization of TRAIL-induced apoptosis in human RC-58T/h/SA#4 cells assessed as PARP cleavage at 20 uM after 24 hrs by immunoblotting analysis relative to untreated control", "format": "functional", "outline": "(§3)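 Cells seeded at 5 × 10^4 cells/mL and cultured 24 h, then given 20 μM compound and/or 100 ng/mL TRAIL for 24 h. Whole-cell lysate made in Tris/NaCl/EDTA/NaF/pyrophosphate/PMSF/aprotinin buffer, 30 min on ice, protein measured by BCA. 12% SDS-PAGE at 10 μg/lane, nitrocellulose blot, primary antibodies (caspase-3, -8, -9, Bax, Bcl-2, PARP) overnight at 4 °C, HRP secondary, ECL.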"}, "Homo sapiens [13]": {"organism": "Homo sapiens", "test": "Induction of apoptosis in human RC-58T/h/SA#4 cells assessed as p53 expression at 2.5 to 40 uM by immunoblotting analysis relative to untreated control", "format": "functional, cell-based", "settings": "TDE = time-dependent effect", "outline": "(§4)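 RC-58T/h/SA#4 cells seeded at 5 × 10^4 cells/mL and cultured 24 h, then given compound across a concentration series or at fixed dose over a time course. Lysates were quantified by BCA. 10 μg protein/lane run on 12% SDS-PAGE and transferred to nitrocellulose. Blots probed for p53, CHOP and β-actin with HRP secondary and ECL.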"}, "Homo sapiens [14]": {"organism": "Homo sapiens", "test": "Induction of apoptosis in human RC-58T/h/SA#4 cells assessed as CHOP expression at 2.5 to 40 uM by immunoblotting analysis relative to untreated control", "format": "functional, cell-based", "settings": "TDE = time-dependent effect", "outline": "as §4"}, "[15]": {"test": "Induction of apoptosis in human RC-58T/h/SA#4 cells assessed as CHOP expression at 20 uM after 24 hrs by immunoblotting analysis relative to untreated control", "format": "functional", "outline": "as §4"}, "[16]": {"test": "Induction of apoptosis in human RC-58T/h/SA#4 cells assessed as p53 expression at 20 uM after 3 hrs by immunoblotting analysis relative to untreated control", "format": "functional", "outline": "as §4"}, "[17]": {"test": "Induction of apoptosis in human RC-58T/h/SA#4 cells assessed as p53 expression at 20 uM after 6 hrs by immunoblotting analysis relative to untreated control", "format": "functional", "outline": "as §4"}, "[18]": {"test": "Induction of apoptosis in human RC-58T/h/SA#4 cells assessed as p53 expression at 20 uM after 12 hrs by immunoblotting analysis relative to untreated control", "format": "functional", "outline": "as §4"}, "[19]": {"test": "Induction of apoptosis in human RC-58T/h/SA#4 cells assessed as CHOP expression at 20 uM after 12 hrs by immunoblotting analysis relative to untreated control", "format": "functional", "outline": "as §4"}, "[20]": {"test": "Induction of ROS generation in human RC-58T/h/SA#4 cells at 20 uM after 30 mins by flow cytometry (reference value: 1.9%)", "format": "functional"}, "Homo sapiens [21]": {"organism": "Homo sapiens", "test": "Sensitization of TRAIL-induced cytotoxicity against human RC-58T/h/SA#4 cells assessed as cell viability at 5 to 20 uM after 24 hrs by SRB assay", "format": "functional, cell-based", "outline": "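Cells seeded at 5 × 10^4 cells/mL, grown in DMEM with 10% FBS, and given the compound with or without 100 ng/mL TRAIL for 24 h at 37 °C, 5% CO2. RWPE-1 tested at 20 μM. Cells fixed in 12% TCA for 1 h at 4 °C, stained 1 h with 0.4% SRB, washed in 1% acetic acid, dye dissolved in 10 mM Tris and absorbance read. Three experiments, means ± SD.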"}, "[22]": {"test": "Sensitization of TRAIL-induced apoptosis in human RC-58T/h/SA#4 cells assessed as procaspase-3 activation at 20 uM after 24 hrs by immunoblotting analysis relative to untreated control", "format": "functional", "outline": "as §3"}, "[23]": {"test": "Sensitization of TRAIL-induced apoptosis in human RC-58T/h/SA#4 cells assessed as Bax activation at 20 uM after 24 hrs by immunoblotting analysis relative to untreated control", "format": "functional", "outline": "as §3"}, "[24]": {"test": "Induction of apoptosis in human RC-58T/h/SA#4 cells assessed as procaspase-8 activation at 20 uM after 24 hrs by immunoblotting analysis relative to untreated control", "format": "functional", "outline": "as §3"}, "Homo sapiens [25]": {"organism": "Homo sapiens", "test": "Sensitization of TRAIL-induced apoptosis in human RC-58T/h/SA#4 cells assessed as cell viability at 20 uM after 24 hrs by SRB assay in presence of NAC"}}, "note": "Calls of active or inactive are those of the source. No cut-off for these calls is given here.", "data": [{"smiles": "CC(C)/C=C/C(=O)c1ccoc1", "values": [{"measurement": "Ratio", "setting": "Homo sapiens [1]", "value": 0.3}, {"measurement": "Ratio", "setting": "[2]", "value": 0.9}, {"measurement": "Ratio", "setting": "Homo sapiens [3]", "value": 1.2}, {"measurement": "Ratio", "setting": "[4]", "value": 1.2}, {"measurement": "Activity", "setting": "Homo sapiens [5]", "value": "Dose-dependent effect"}, {"measurement": "Activity", "setting": "Homo sapiens [6]", "value": "tde"}, {"measurement": "Ratio", "setting": "[7]", "value": 1.2}, {"measurement": "Ratio", "setting": "[8]", "value": 1.2}, {"measurement": "Ratio", "setting": "[9]", "value": 1.1}, {"measurement": "Ratio", "setting": "[10]", "value": 1.1}, {"measurement": "Ratio", "setting": "[11]", "value": 1.5}, {"measurement": "Ratio", "setting": "[12]", "value": 0.7}, {"measurement": "Activity", "setting": "Homo sapiens [13]", "value": "tde"}, {"measurement": "Activity", "setting": "Homo sapiens [14]", "value": "tde"}, {"measurement": "Ratio", "setting": "[15]", "value": 1.8}, {"measurement": "Ratio", "setting": "[16]", "value": 1}, {"measurement": "Ratio", "setting": "[17]", "value": 1.1}, {"measurement": "Ratio", "setting": "[18]", "value": 1.8}, {"measurement": "Ratio", "setting": "[19]", "value": 1.6}, {"measurement": "Activity", "setting": "[20]", "value": 2.9, "unit": "%"}, {"measurement": "Activity", "setting": "Homo sapiens [21]", "value": "Active"}, {"measurement": "Ratio", "setting": "[22]", "value": 0.4}, {"measurement": "Ratio", "setting": "[23]", "value": 1.8}, {"measurement": "Ratio", "setting": "[24]", "value": 1.2}, {"measurement": "Activity", "setting": "Homo sapiens [25]", "value": "inactive"}]}]}
